This sample holds only a part of the variants without activity.
B1: tRNA (parent)
chain: GUUCCGUUGGCGUAAUGGUAACGCGUCUCCCUCCUAAGGAGAAGACUGCGGGUUCGAGUCCCGUACGGAACG

Variants of: B1
Assay: yeast fitness relative to wild type (ratio to wild type); higher = fitter; tRNA-Arg(CCU), competitive growth, 37 C, YPD
Outline: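 Amplicons of the tRNA-Arg(CCU) gene were sequenced, 100-nucleotide paired-end, from the start population and from each end population of a pooled yeast competition. The competition, in six parallel replicates, lasted 24 hours in YPD at 37°C. Fitness relative to wild type was calculated from changes in genotype frequencies. Genotypes had to have ≥ 100 starting reads, and estimates < 0.5 were set to 0.5.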
Variant GUUCCGUUGGCGUAAUGGUAAUGCGCCUCCCUCCUAAGGAGAAGACUGCGGGUUCGAGUCCCGUACGGAACG [C22U U26C] has a yeast fitness of 0.667. Work on GUUCCGUUGGCGUAAUGGUAAUGCGUCUCCCUCCUAAGGAGAAGACUGCGGCUUCGAGUCCCGUACGGAACG [C22U G52C] yielded a yeast fitness of 0.537. With GUUCCGUUGGCGUAAUGGUAAUGCGUCUCCCUCCUAAGGAGAAGACUGCGGCUUCGAGUCCCGUACGAAACG [C22U G52C G68A] the yeast fitness was ≤ 0.5. GUUCCGUUGGCGUAAUGGUAACACGUCUCCCUCCUAAGGAGAAGUCUGCGGGUUCAAGUCCCGUACGGAACG [G23A A45U G56A] gave a yeast fitness of 0.727. Work on GUUCCGUUGGCGUAAUGGUAAUGCGUCUCCCUCCUAAGGAGAAGACUGGGGGAUCGAGUCCCGUACGGAACG [C22U C49G U53A] yielded a yeast fitness of 0.558. In the case of GUUCCGUUGGCGUAAUGGUAAUGCAUCUCCCUCCUAAGGAGAAGACUGCGGGUUCGAGUCCCGUACCGAACG [C22U G25A G67C], the yeast fitness is reported as 0.535. For GUUCCGUUGGCGUAAUGGUAACACGUCUCUCUCCCAAGGAGAAGACUGCGGGUUCGAGUCCAGUACGGAACG [G23A C30U U35C C62A], the yeast fitness was ≤ 0.5. With GUUCCGUUGGCGUAAUGGUAACACGUCUCCCUCCUAAGGAGAUGACUGCGGGUUCGAGUCCUGUACGGAACG [G23A A43U C62U] the yeast fitness was 0.751. For GUUCCGUUGGCGUAAUGGUAACACGUCUCCCUCCUAAGGAGACGACUGCGGGUUCGAGUCCCGUAGGGAACG [G23A A43C C66G], the yeast fitness was ≤ 0.5. In the case of GUUCCGUUGGCGUAAUGGUAACACGUGUCCCUCCUAAGGAGAAGACUGCGGGUUGGAGUCCCGUACGGAACG [G23A C27G C55G], the yeast fitness is reported as ≤ 0.5. Work on GUUCCGUUGGCGUAAUGGUAACACGUCUGCCUCCUAAGGAGAAGUCUGCGGGUUCGAGUGUCGUACGGAACG [G23A C29G A45U C60G C61U] yielded a yeast fitness of 0.557. For GUUCCGUUGGCGUAAUGGUAACACGUCUCACUCCUAAGGAGAAGACUGCGGGUUCGAGUCCCGAACGGAACG [G23A C30A U64A], the yeast fitness was ≤ 0.5. In the case of GUUCCGUUGGCGUAAUGGUAACACGUCUCCUUCCUAAGGAGAAGACUGCGGGUUCGUGUCCCGUACGGAACG [G23A C31U A57U], the yeast fitness is reported as ≤ 0.5. In the case of GUUCCGUUGGCGUAAUGGUAAUGCGUCACCCUCCUAAGGAGAAGACUGCGGGUUGGCGUCCCGUACGGAACG [C22U U28A C55G A57C], the yeast fitness is reported as ≤ 0.5. For GUUCCGUUGGCGUAAUGGUAAUGCGUCUCCCUCCCAAGGAGAAGACUGCGGGUUAGAGUCCCGUAUGGAACG [C22U U35C C55A C66U], the yeast fitness was ≤ 0.5. In the case of GUUCCGUUGGCGUAAUGGUAAUGCGUCUCCCUCCUAAGGAGAAGAGUGAGGGUUCGAGUACCGUACGGACCG [C22U C46G C49A C60A A70C], the yeast fitness is reported as ≤ 0.5. With GUUCCGUUGGCGUAAUGGUAAUCCGUCUCCCUCCUAAGGAGAAGACUGCGGCUUCGAGUCCCGUACGGAACG [C22U G23C G52C] the yeast fitness was ≤ 0.5. For GUUCCGUUGGCGUAAUGGUAAUGCGUCGCCCUCCUAAGGAGAAGGCUGCGGGUUCGAGUCCCGUGCGGAACG [C22U U28G A45G A65G], the yeast fitness was ≤ 0.5. For GUUCCGUUGGCGUAAUGGUAAUACGUCUCCCUCCUAAGGAGAAGACUGCGGGUGCGUGUCCCGUACGGAACG [C22U G23A U54G A57U], the yeast fitness was ≤ 0.5. In the case of GUUCCGUUGGCGUAAUGGUAACACGUCUUCCUCCUAAGGAGAAGACUGCGGGUUCGAGUUCCGUUCGGAACG [G23A C29U C60U A65U], the yeast fitness is reported as ≤ 0.5. For GUUCCGUUGGCGUAAUGGUAAUGCGACUCCCUCCUAAGGAGAAGACUGCGGGUUCGAGUCCCGUACCGAACG [C22U U26A G67C], the yeast fitness was ≤ 0.5. Work on GUUCCGUUGGCGUAAUGGUAACACGUCUCCCUCAUAAGGAGAAGACUGCGGGUUCGAGUCCCGUACGGAACG [G23A C34A] yielded a yeast fitness of 0.523. In the case of GUUCCGUUGGCGUAAUGGUAACACGUCUCCCUCCUAAGGGGAAGCCUGCGGGUUCGAGUCCCGUACGGAACG [G23A A40G A45C], the yeast fitness is reported as ≤ 0.5. In the case of GUUCCGUUGGCGUAAUGGUAACACGUCUCUCUCCCAAGGAGAAGACUGCGGGUUCGAGUCCCGUACUGCACG [G23A C30U U35C G67U A69C], the yeast fitness is reported as ≤ 0.5. In the case of GUUCCGUUGGCGUAAUGGUAACACGUCUCUCUCCCAAGGAGAAGACUGCGGGUUCGAGUCCCGUACGGAACG [G23A C30U U35C], the yeast fitness is reported as ≤ 0.5. In the case of GUUCCGUUGGCGUAAUGGUAAUGCGUCUCCCUCCUAAGGAGAAGACAGCGGGUUCGAGUCCCGUACGGAGCG [C22U U47A A70G], the yeast fitness is reported as 0.536. With GUUCCGUUGGCGUAAUGGUAACACGUCUCCCUCCUAAGGAGAAGACUGCGGGUUUGCAUCCCGUACGGAACG [G23A C55U A57C G58A] the yeast fitness was ≤ 0.5. For GUUCCGUUGGCGUAAUGGUAAUGCGUCCCCCUCCUAAGGAGAAGACUGCGGGUACGAGUCCCGUACGGUACG [C22U U28C U54A A69U], the yeast fitness was ≤ 0.5. GUUCCGUUGGCGUAAUGGUAAUGCGUCUCCCCCCUAAGGAGAAGACUGCGGGUUCGAGUCCCGUACGGAACG [C22U U32C] gave a yeast fitness of 0.902. With GUUCCGUUGGCGUAAUGGUAACACGUCUCCAUCCUAAGGAGAAGACUGCGGGUUCGAGUCCCGUACGGCACG [G23A C31A A69C] the yeast fitness was ≤ 0.5. With GUUCCGUUGGCGUAAUGGUAACACGUUUCCCUCCUAAGGAGAAGACUGCGGGUUCGAGUGCCGUACAGAACG [G23A C27U C60G G67A] the yeast fitness was 0.549. In the case of GUUCCGUUGGCGUAAUGGUAAUGCAGCUCCCUCCUAAGGAGAAGACUGCGGGUUCGAGUCCUGUUCGGAACG [C22U G25A U26G C62U A65U], the yeast fitness is reported as 0.51. For GUUCCGUUGGCGUAAUGGUAAUGCGUCUCCCUCCUAAGGAGAAGACGGCGGGUUCGAGUCCCGUACGGAACG [C22U U47G], the yeast fitness was 0.611. For GUUCCGUUGGCGUAAUGGUAAUGCGUCUCCCUCCUAAGGAGAAGACUGCGGAUUCGUGUCCCGUACGGAACG [C22U G52A A57U], the yeast fitness was ≤ 0.5. In the case of GUUCCGUUGGCGUAAUGGUAACACGUCUCCGUCCUAAGGAGAAGACUGCGGAUUCGAGUCCCGUACGGAACG [G23A C31G G52A], the yeast fitness is reported as ≤ 0.5. Variant GUUCCGUUGGCGUAAUGGUAACACGUCUCGCUCCUAAGGAGAAGACUGCGGGUUCGAGUCCCGUACGGAACG [G23A C30G] has a yeast fitness of 0.527. GUUCCGUUGGCGUAAUGGUAACACGUCUCCCUCCUAAGGAGAAGAUUGCGGGUUCGAGUCCCGUACGGAACG [G23A C46U] showed a yeast fitness of 0.646.
